Source: ChEMBL document CHEMBL1141351, “Inhibitors of osteoclast differentiation from Cephalotaxus koreana” (J Nat Prod, 2007)

Legend:
Osteoclast [1] = assay: Inhibition of ICR mouse osteoclast differentiation at 1.0 ug/mL; format: functional
Outline: (§1)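 Co-culture of bone marrow cells (femora, 6-week-old ddY mice; 2.5×10^5 cells/cm²) with calvarial osteoblastic cells (newborn ICR mice, collagenase digestion; 4 × 10⁴ cells/cm²) in α-MEM/10% FBS with 1,25(OH)₂D₃ (1 × 10⁻⁸ M) and dexamethasone (1 × 10⁻⁷ M). DMSO stocks (2 mg/mL) were filter-sterilized and added at 0.1 or 1.0 μg/mL. Medium was changed every 2 days. On day 6, cells were formaldehyde-fixed and TRAP-stained. TRAP(+) multinucleated cells with >6–7 nuclei were counted. Results are % inhibition versus control, as mean ± SD of three replicates, with Student's t-test.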

Osteoclast [2] = assay: Inhibition of ICR mouse osteoclast differentiation at 0.1 ug/mL; format: functional; outline: as §1
Osteoclast [3] = assay: Induction of mouse osteoclast apoptosis; format: functional, cell-based

| SMILES | inhibition at 1 µg/mL (Osteoclast [1]) [%] | inhibition at 0.1 µg/mL (Osteoclast [2]) [%] | IC50 (Osteoclast [3]) [µM] |
| --- | --- | --- | --- |
| O=c1cc(-c2ccc(O)cc2)oc2c(O)c(O)cc(O[C@@H]3O[C@H](CO)[C@@H](O)[C@H](O)[C@H]3O)c12 | 86 | 63 |  |
| CC(=O)OC[C@H]1O[C@@H](Oc2c(-c3ccc(O)c(O)c3)oc3cc(O)cc(O)c3c2=O)[C@H](O)[C@@H](O)[C@@H]1O | 65 | 51 |  |
| C[C@H]1O[C@@H](OC[C@H]2O[C@@H](Oc3c(-c4ccc(O)cc4)oc4cc(O)cc(O)c4c3=O)[C@H](O)[C@@H](O)[C@@H]2O)[C@@H](O)[C@@H](O)[C@@H]1O | 85 | 68 |  |
| COc1ccc(-c2oc3cc(O)cc(O)c3c(=O)c2O[C@@H]2O[C@H](CO[C@@H]3O[C@H](C)[C@@H](O)[C@H](O)[C@@H]3O)[C@@H](O)[C@H](O)[C@H]2O)cc1O | 63 | 40 |  |
| O=c1cc(-c2ccc(O)cc2)oc2cc(O)cc(O)c12 [APIGENIN] | 65 | 45 |  |
| O=c1c(O)c(-c2ccc(O)cc2)oc2cc(O)cc(O)c12 [KAEMPFEROL] |  |  | 1.6 |
| O=c1c(O)c(-c2ccc(O)c(O)c2)oc2cc(O)cc(O)c12 [QUERCETIN] |  |  | 5.3 |
| C[C@@H]1O[C@@H](Oc2c(-c3ccc(O)c(O)c3)oc3cc(O)cc(O)c3c2=O)[C@H](O)[C@H](O)[C@H]1O [QUERCITRIN] | 67 | 56 |  |
